The series concerns MS2 coat protein. The experiment in a line: apparent Kd, MS2 coat protein; higher = weaker binding; RNA-MaP array; FMN 200 µM where present. Summed up: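 The apparent Kd is reported as the median of filtered per-cluster binding-curve fits. To get these curves, designs transcribed by stalled E. coli RNA polymerase on Illumina sequencing-chip clusters were titrated with SNAP-549-labelled MS2 coat protein from 0.7 or 1.5 nM, doubling to 3 µM. Titrations were run without and then with constant ligand in 100 mM Tris-HCl pH 7.5, 80 mM KCl, 4 mM MgCl2, BSA, DTT, yeast tRNA and Tween-20, and green signal was normalised to red-channel RNA signal and control-cluster median Fmax.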

Setting [1] is: designed as: OFF switch for flavin mononucleotide, no ligand.
[2] abbreviates: ligand present: flavin mononucleotide, designed as: OFF switch for flavin mononucleotide.
The mark [3] stands for this setting: designed as: ON switch for flavin mononucleotide, no ligand.
The mark [4] stands for this setting: ligand present: flavin mononucleotide, designed as: ON switch for flavin mononucleotide.

Data on 48 sequences can be found in the EternaBench riboswitch data.

For the sequence “GGAUAGGACAGAGGAUAUACGUGCUAGAGAUACUAGCAAAAUUUCCGCACAUGAGGAUCACCCAUGUAGAAGGCUGUCCUAUCG”, the apparent Kd (usually the concentration giving half-maximal binding under the conditions of the assay) is, setting by setting: under setting [1], 5.82 nM; under setting [2], 9.26 nM.
Regarding “AUUAACUACAUAGGAUAUUGAUACAUGAGGAUCACCCAUGUCACGUAUUUAUAUUAAACAUUUGACAAGAAGGAUGUGGUUACA”, the “apparent Kd” value by setting is: under setting [3], 17.2 nM; under setting [4], 7.01 nM.
The matching figures for “AUGGAUAUCACAGGAUAUGCCAUGGAUACCAUGGCAGAAGGGUGAUCCAUCCUAUGUAAAUACAUGAGGAUCACCCAUGUGUCC”: 16.1 nM and 13.7 nM.
As for “UUGUUAGGGAGAGGAUAUUGACAUGAGGAUCACCCAUGUAUUUGGGAGUGUUUACUGAAUUCUUACGAGAAGGCUUACGAAAUC”, the “apparent Kd” value under setting [1] was determined as 264 nM and the “apparent Kd” value under setting [2] worked out at 186 nM.
Regarding “CCUCAGUAAGGAUAUCAGCUUAUAAGGUUGGUAAUGAGAGCUGAGAAGGUACAUGAGGAUCACCCAUGUUAGUU”, the “apparent Kd” value turned out to be 27.1 nM under setting [1] and 95.7 nM under setting [2].
The matching figures for “CUGGGAUCAGUAGGAUAUGCCGGACAUGAGGAUCACCCAUGUAAGGCGUGCUUCCCUCACGUGCGGCAGAAGGGCUGCGUCACU”: 43.4 nM and 40 nM.
In the case of “UGGUACUAGGGAGGAUAUGGGAAGAUACAUGAGGAUCACCCAUGUUUAAGAAUGCCGAGAGGCAACUAGAAGGCCCUAGUAGCU”, the “apparent Kd” value is 539 nM under setting [3] and 19.9 nM under setting [4].
The like results for “AGUGUCAUCGAGAAGGCCUCAACAUGAGGAUCACCCAUGUUGCAAAAUGGGAGGAUAUCGCAAAAACAGCUACGUUUCGUAGCA” were, in that order, 45.4 nM and 7.43 nM.
On to “CGAGUACAUGAGGAUCACCCAUGUUAUGAAUUGUCAGGAUAUGGGUAUUGGUGACAUGCGCCAGAAGGGACGUCUG”, for which the “apparent Kd” value under setting [3] is 232 nM and the “apparent Kd” value under setting [4] was 124 nM.
On to “AAUAAGUGAGGAUAUACGAAAUAAAUAAAUAAAUAAAUAAAGUAGAAGGCACAUGAGGAUCACCCAUGUAAUAA”, for which the “apparent Kd” value under setting [1] was 34.6 nM and the “apparent Kd” value under setting [2] turned out to be 29 nM.
In the case of “CGACAUACGAUGGACGGAAACGUACAUGAGGAUCACCCAUGUAGAAGGCGAUCCGCAACGCGGAUUGAGGAUAUAUACCACACA”, the “apparent Kd” value runs as follows: under setting [1], 19.2 nM; under setting [2], 17.8 nM.
“CACCGUUACGUAGGAUAUAGUACAUGAGGAUCACCCAUGUAAUAAAUGAGAAUUUCGGAUGUAUGCUAGAAGGACGAAAUCGGC”: the “apparent Kd” value under setting [1] was determined as 53 nM and the “apparent Kd” value under setting [2] amounted to 49.1 nM.
Consider “UAUGUUUUAGGAUAUUGUACUGCUGACAUGAGGAUCACCCAUGUAUGCUAACUCGGCUGUCGAGAAGGAGAAUAUG”, for which the “apparent Kd” value under setting [1] came to 64.3 nM and the “apparent Kd” value under setting [2] came to 56 nM.
As for “AGGAGACAUGAGGAUCACCCAUGUGCGAGGUGAAGAGGAUAUAGAAGAAGAAGAAAGAAACUAGAAGGCUUAAAAA”, the “apparent Kd” value came to 220 nM under setting [3] and 244 nM under setting [4].
In the case of “CCCUCACAUGAGGAUCACCCAUGUGAGGAUAUGCAUUCCAAAGCGAGCUUUGAGAAGAGUAGAAGGCACUGGUG”, the “apparent Kd” value by setting is: under setting [1], 17.1 nM; under setting [2], 19.9 nM.
The matching figures for “AUGGUACAUGAGGAUCACCCAUGUCAGGAUAUCGGCUUUAACGUGAAAAGAGUGUUAGCGAGAAGGGACUGCUC”: 23.6 nM and 28.7 nM.
Turning to “UAUAAGAACGAAGGAUAUGGUUACAUGAGGAUCACCCAUGUAUUAAUAUUGAUCUAUUUUUAUAACCAGAAGGUCGAGAGUAAA”, the “apparent Kd” value amounted to 27.4 nM under setting [1] and 39.7 nM under setting [2].
For the sequence “AAAGUACAUGAGGAUCACCCAUGUUGAAAAAAUCGAGGAUAUGCGAAAAAAAAAAAAAAAGCAGAAGGUGAAAAAA”, the “apparent Kd” value by setting is: under setting [3], 49 nM; under setting [4], 42.4 nM.
For the sequence “UUUUUGAAGCUUCGUCAAUACAGUUAGGAUAUGAGAGACAUGAGGAUCACCCAUGUGCAUGUUGAUUAGAAGGAACAACUAUCU”, the “apparent Kd” value by setting is: under setting [1], 14.2 nM; under setting [2], 12.7 nM.
With “GGGUACAUCGGAGGAUAUCAUGUAAAUACAUGAGGAUCACCCAUGUCGAUGGACACAUCGGAGAUUGAGAAGGCCGAUGUACCG”, the “apparent Kd” value is 14.5 nM under setting [3] and 5.27 nM under setting [4].
As to “AACAAUCUAUCUGAGGAUAUCAUGUCAAAGACAUGAGGAUCACCCAUGUACCAGGAAACUGGAUAUGAGAAGGCAGAUAGAUUGA”, the “apparent Kd” value runs as follows: under setting [3], 199 nM; under setting [4], 22.8 nM.
Turning to “GACCUGACAUAAUAAUGUAGAAAUACAUGAGGAUCACCCAUGUAGGAUAUGCAGUGGAAUACACUGCAGAAGGACAUAGUCAGG”, the “apparent Kd” value under setting [1] came out at 15.9 nM and the “apparent Kd” value under setting [2] came to 22.9 nM.
With “UUUUUGUCAGGAUAUGACUAGAUGCACGUUAGUGCAUCUACUUAGAAGGGACAUGAGGAUCACCCAUGUAUUCC”, the “apparent Kd” value was 29.8 nM under setting [1] and 24.3 nM under setting [2].
With “UUAAUUAAUUAAUUCGUCAUUACAUGAGGAUCACCCAUGUAUAAGGAUAUGCAGUGGAAUACACUGCAGAAGGUAUACAAGACG”, the “apparent Kd” value reads like this: under setting [1], 18.4 nM; under setting [2], 26.6 nM.
“GGUACUCAAAGAGUACUUGGUCGAACAUGAGGAUCACCCAUGUAGGAUAUGCAAAGCUAGAAGUAGCAGAAGGACAUGUGCAGC”: the “apparent Kd” value runs as follows: under setting [1], 14.4 nM; under setting [2], 22.1 nM.
Take “CUGAGCUGAGGAUAUACAUGAGGAUCACCCAUGUGGGCCUGCGAGGUUACUUGCACAUGUAGAAGGCAGUUCGG”: the “apparent Kd” value was 136 nM under setting [1] and 17.2 nM under setting [2].
As for “GCCAUUGCAUGAGGAUAUGCUCCCGUUUCGGGAGCAGAAGGCAUGUCAUAAGACAUGAGGAUCACCCAUGUAGUUAAGAUGGCA”, the “apparent Kd” value turned out to be 398 nM under setting [3] and 15.2 nM under setting [4].
Regarding “GAUCCUUCUGUUAGGAUAUGCUUUGGGCUUCCGCAGCAGAAGGAACAUGAGGAUCACCCAUGUCCAAUGCCGUC”, the “apparent Kd” value under setting [1] worked out at 56.6 nM and the “apparent Kd” value under setting [2] turned out to be 63.9 nM.
For the sequence “CAGUACUGAGGAUAUACAUGAGGAUCACCCAUGUGGUUAAGCUAGGAAACUAGCAAAUGUAGAAGGCAGUACUG”, the “apparent Kd” value worked out at 240 nM under setting [1] and 85.1 nM under setting [2].
The matching figures for “GGAUAGGACAGAGGAUAUACGUGCUAGAGAUACUAGCAAAAUUUCCUCACAUGAGGAUCACCCAUGUAGAAGGCUGUCCUUUCG”: 17.9 nM and 473 nM.
The matching figures for “UGUUUUCAUGUAGGAUAUGCUUGUCGUAGAUACGCAGAAGGACAUGAGGAUCACCCAUGUUAAAGCGACAGAGUAUAGAUUCUU”: 16.3 nM and 22.3 nM.
For the sequence “UUAAUUUUAUGAUAUUAUGACAUUAGAAGGCUGUACAUGUUGAUACAUGAGGAUCACCCAUGUAUAGAGGAUAUAGACAAUUUU”, the “apparent Kd” value by setting is: under setting [1], 32.4 nM; under setting [2], 63.9 nM.
Regarding “AUGAUUAUAUUAUACAUGAGGAUCACCCAUGUUAUAAGUCAUGAGGAUAUGGUAUUGUAGUUAUUCCAGAAGGCAUUUAACUUA”, the “apparent Kd” value came out at 7.02 nM under setting [3] and 5.79 nM under setting [4].
Regarding “AAAACAUGAGGAUCACCCAUGUAAAGAUCGGUUAAUUGUUGUGAGGAUAUACUAAAUUUUAGGUUGUAGAAGGCACUGGGUACA”, the “apparent Kd” value is, setting by setting: under setting [3], 43.1 nM; under setting [4], 54.9 nM.
As for “UACAAUCUAUCUGAGGAUAUCAUGAUUAUAACAUGAGGAUCACCCAUGUGCAGGAAAACUGCAUAUGAGAAGGCAGAUAGAUUGU”, the “apparent Kd” value under setting [3] was found to be 611 nM and the “apparent Kd” value under setting [4] was determined as 98 nM.
“AGCUACGUUUCGUAGCAGUGUCAUCGAGAAGGCCUCAUUACAUGAGGAUCACCCAUGUGGACAUGGGAGGAUAUCGAUGAUACA”: the “apparent Kd” value under setting [3] turned out to be 487 nM and the “apparent Kd” value under setting [4] turned out to be 212 nM.
Take “GCGUUGAACGAGAAGGCCAAUACAUGAGGAUCACCCAUGUUUAGAUGUUUUGGAGGAUAUCGUACGUAGUCAAAAGAGCAACGC”: the “apparent Kd” value was found to be 11.3 nM under setting [1] and 10.2 nM under setting [2].
On to “UGUUGAUAGCAGAAGGACAUGAGGAUCACCCAUGUAUGGAUACAAAUAUAUGUAGGAUAUGCUAUUAACUAAGAGUGAGCGUUC”, for which the “apparent Kd” value came out at 9.12 nM under setting [1] and 24.4 nM under setting [2].
Take “AAUAUAAGAGCUGGACUCAAAAGAACAUGAGGAUCACCCAUGUAGGAUAUCAGCACGAUAAGUGCUGAGAAGGACAACCAGCUC”: the “apparent Kd” value came to 14.4 nM under setting [1] and 15.2 nM under setting [2].
With “GUUAGUUAAGGAUAUACAGGGAGCUGCGGCGUCUCGCCGCAACAUGAGGAUCACCCAUGUAGAAGGUAGCCGUU”, the “apparent Kd” value reads like this: under setting [1], 76.4 nM; under setting [2], 121 nM.
For “CCGUUCUGAGGAUAUCCACCCUCAUACAUGAGGAUCACCCAUGUUCACCCUUGGGUUCCCGGAGAAGGCAGUUUUC”, the “apparent Kd” value was found to be 232 nM under setting [1] and 467 nM under setting [2].
On to “CAGUACUGAGGAUAUACAUGAGGAUCACCCAUGUGUUCCAGCUAGGGAACUAGCAAAAGUAGAAGGCAGUACUG”, for which the “apparent Kd” value under setting [1] came out at 22.4 nM and the “apparent Kd” value under setting [2] amounted to 437 nM.
The like results for “UGAUAGCACAGAGGAUAUGCGUAUAGUUAUCACUACAUGAGGAUCACCCAUGUAGAAGGCUGUGCUAUCUAAGUCGGAAACGAC” were, in that order, 5.85 nM and 6.11 nM.
With “AAAGAGCGAGGAUAUACGUAUCGGUGCGGCCAGCCGAUGUGACAUGAGGAUCACCCAUGUAGAAGGCGCAGAAA”, the “apparent Kd” value is 26.9 nM under setting [1] and 35.4 nM under setting [2].
The matching figures for “UGUUUUUAUGUGAGGAUAUGGGUUUGGUUGCGGGCUUAGAAGGUACAUGAGGAUCACCCAUGUACUUUGUGCAU”: 16.4 nM and 17 nM.
For the sequence “UAAAAACAUGAGGAUCACCCAUGUGAAAAUAUGGGAGGAUAUACAAAGACGAGAGUCAAAGUAGAAGGCCUAAAAU”, the “apparent Kd” value was 73.5 nM under setting [3] and 24.5 nM under setting [4].
In the case of “UAUAAUAUUAUAGGAUAUGGAUACGAUGCGUAUCCAGAAGGGUGAUUAUAAUAUAAUCUAUACAUGAGGAUCACCCAUGUUUAU”, the “apparent Kd” value under setting [3] came to 301 nM and the “apparent Kd” value under setting [4] came to 121 nM.
In the case of “UGGAUGGUAUGAGGAUAUGCGCGCGAAACGCGCGCAGAAGGCGUGUCAAUAGACAUGAGGAUCACCCAUGUACUAUCCAUCCAA”, the “apparent Kd” value by setting is: under setting [3], 85.2 nM; under setting [4], 9.82 nM.
